Results: ChEMBL document CHEMBL4689842, “EUbOPEN Chemogenomics Library wave 1” (2021)
“And” between values parts separate entries of the source, which are not always exact repeats. Identical values can stand only once.

Test system: U2OS
Test: Multiplex assay against U2OS
Assay type: toxicity, cell-based
Conditions: human
Outline: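 Per cents of healthy-nucleus cells form the tubulin, mitochondrial-mass and membrane-permeability phenotype values. Live cells were stained at seeding with Hoechst33342, BioTracker Green Microtubule Cytoskeleton Dye, MitoTracker Red and Annexin V Alexa Fluor 680. After compound addition they were imaged on a CQ1 microscope at 37°C and 5% CO2, and CellPathfinder machine-learning gating split them into Hoechst high-intensity objects or normal cells, normal cells into healthy, pyknosed or fragmented nuclei, and pyknosed cells into mitotic or apoptotic.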

[1] = 12 h, 1 µM, compound concentration 1 uM, replicate 1
[2] = 12 h, 1 µM, compound concentration 1 uM, replicate 2
[3] = 12 h, 10 µM, compound concentration 10 uM, replicate 1
[4] = 12 h, 10 µM, compound concentration 10 uM, replicate 2
[5] = 24 h, 1 µM, compound concentration 1 uM, replicate 1
[6] = 24 h, 1 µM, compound concentration 1 uM, replicate 2
[7] = 24 h, 10 µM, compound concentration 10 uM, replicate 1
[8] = 24 h, 10 µM, compound concentration 10 uM, replicate 2

Compound: CCC1=C[C@@H]2C[N@](C1)Cc1c([nH]c3ccccc13)[C@@](C(=O)OC)(c1cc3c(cc1OC)N(C)[C@H]1[C@@](O)(C(=O)OC)[C@H](OC(C)=O)[C@]4(CC)C=CCN5CC[C@]31[C@@H]54)C2.O=C(O)C(O)C(O)C(=O)O.O=C(O)C(O)C(O)C(=O)O [VINORELBINE TARTRATE]
- Population Apoptotic (%) [1]: 55% and 29%
- Population Fragmented Nuclei (%) [1]: 14% and 9%
- Population Healthy Nuclei (%) [1]: 59% and 76%
- Population Mitochondria Different-Phenotype (%) [1]: 34% and 22%
- Population Mitotic Cells (%) [1]: 44% and 70%
- Population Normal (%) [1]: 97% and 92%
- Population Pyknosed Nuclei (%) [1]: 25% and 14%
- Population Tubulin-Different-Phenotype (%) [1]: 26%
- Population Fragmented Nuclei (%) [2]: 22%
- Population Healthy Nuclei (%) [2]: 50% and 69%
- Population Hoechst High Intensity Objects (%) [2]: 16% and 20%
- Population Mitochondria Different-Phenotype (%) [2]: 30%
- Population Mitotic Cells (%) [2]: 36% and 80%
- Population Normal (%) [2]: 83% and 79%
- Population Pyknosed Nuclei (%) [2]: 27% and 16%
- Population Tubulin-Different-Phenotype (%) [2]: 45% and 34%
- Population Apoptotic (%) [3]: 53% and 34%
- Population Fragmented Nuclei (%) [3]: 14% and 8%
- Population Healthy Nuclei (%) [3]: 74% and 76%
- Population Hoechst High Intensity Objects (%) [3]: 6% and 8%
- Population Mitochondria Different-Phenotype (%) [3]: 35% and 24%
- Population Mitotic Cells (%) [3]: 46% and 65%
- Population Normal (%) [3]: 93% and 91%
- Population Pyknosed Nuclei (%) [3]: 11% and 14%
- Population Tubulin-Different-Phenotype (%) [3]: 20% and 18%
- Total Cell Count [3]: 168 and 185
- Population Fragmented Nuclei (%) [4]: 12% and 11%
- Population Healthy Nuclei (%) [4]: 58% and 67%
- Population Hoechst High Intensity Objects (%) [4]: 13% and 18%
- Population Membrane Permeable-Phenotype (%) [4]: 56% and 20%
- Population Mitochondria Different-Phenotype (%) [4]: 45% and 18%
- Population Mitotic Cells (%) [4]: 40% and 82%
- Population Normal (%) [4]: 86% and 81%
- Population Pyknosed Nuclei (%) [4]: 29% and 21%
- Population Tubulin-Different-Phenotype (%) [4]: 45%
- Total Cell Count [4]: 132 and 78
- Population Apoptotic (%) [5]: 35% and 65%
- Population Fragmented Nuclei (%) [5]: 20% and 14%
- Population Healthy Nuclei (%) [5]: 49% and 56%
- Population Hoechst High Intensity Objects (%) [5]: 1% and 3%
- Population Membrane Permeable-Phenotype (%) [5]: 21% and 52%
- Population Mitochondria Different-Phenotype (%) [5]: 26% and 37%
- Population Mitotic Cells (%) [5]: 64% and 34%
- Population Normal (%) [5]: 98% and 96%
- Population Pyknosed Nuclei (%) [5]: 30% and 28%
- Population Tubulin-Different-Phenotype (%) [5]: 41% and 34%
- Population Apoptotic (%) [6]: 61%
- Population Fragmented Nuclei (%) [6]: 30% and 22%
- Population Healthy Nuclei (%) [6]: 36% and 59%
- Population Hoechst High Intensity Objects (%) [6]: 11% and 15%
- Population Membrane Permeable-Phenotype (%) [6]: 60% and 22%
- Population Mitochondria Different-Phenotype (%) [6]: 40%
- Population Mitotic Cells (%) [6]: 38%
- Population Normal (%) [6]: 88% and 84%
- Population Pyknosed Nuclei (%) [6]: 33% and 18%
- Population Tubulin-Different-Phenotype (%) [6]: 62% and 31%
- Population Apoptotic (%) [7]: 63% and 43%
- Population Fragmented Nuclei (%) [7]: 18% and 14%
- Population Healthy Nuclei (%) [7]: 55%
- Population Hoechst High Intensity Objects (%) [7]: 7% and 4%
- Population Membrane Permeable-Phenotype (%) [7]: 55%
- Population Mitochondria Different-Phenotype (%) [7]: 29% and 33%
- Population Mitotic Cells (%) [7]: 36% and 56%
- Population Normal (%) [7]: 92% and 95%
- Population Pyknosed Nuclei (%) [7]: 25% and 30%
- Population Tubulin-Different-Phenotype (%) [7]: 29% and 34%
- Total Cell Count [7]: 176 and 207
- Population Apoptotic (%) [8]: 82% and 47%
- Population Fragmented Nuclei (%) [8]: 21% and 17%
- Population Healthy Nuclei (%) [8]: 43%
- Population Hoechst High Intensity Objects (%) [8]: 9% and 14%
- Population Mitochondria Different-Phenotype (%) [8]: 43% and 22%
- Population Normal (%) [8]: 90% and 85%
- Population Pyknosed Nuclei (%) [8]: 34% and 26%
- Population Tubulin-Different-Phenotype (%) [8]: 38% and 22%
- Total Cell Count [8]: 147 and 90
